Assay outcomes from PubChem BioAssay.
Only some compounds are listed: those with a hit (about 2.4% of all), similar ones and a draw of the others.
SENP1 inh: human SENP1 catalytic domain inhibitors, primary screen, biochemical, FRET, uHTS; inhibition, % at 10 µM; 0.21% of 360,000 active; Sentrin-specific protease 1 (Homo sapiens), Q9P0U3; recombinant SENP1 catalytic domain, CyPet-SUMO1-YPet FRET cleavage;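 active means inhibition at least 30% at 10 µM, raw YFP signal under a set limit, fluorescence ratio 0.5 to 1.5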
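Test system: recombinant human SENP1 catalytic domain, His6-tagged / Medium: pH 8 Tris buffer with EDTA, NaCl, BME, BSA, NP40, catalase / Also added: SUMO1 FRET substrate flanked by Cypet and Ypet, 25 nM / Times: 50 min reaction at room temperature / Signal: FRET, CFP and YFP emission / Control set: no-enzyme low control and enzyme-plus-DMSO high control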
Myeloid diff 2: induction of myeloid progenitor differentiation, primary screen, cell-based, flow cytometry, MLPCN library | ER-HoxA9 myeloid progenitors, lysozyme-GFP differentiation | 1% of 360,000 active | AID 624256, 2012 | calls only at 10 µM;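 active means normalized GFP-positive differentiation at or above the plate's own cutoff, the solvent-only control mean plus 3 SD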;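 further: cells exposed to compound for four days before flow analysis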
MT1-MMP act inh: blockers of MT1-MMP proenzyme processing, primary screen, HT1080 RFP-PRO-GFP cells, GFP/RFP fluorescence. Matrix metalloproteinase-14 (Homo sapiens), P50281. GFP/RFP ratio change, % at 20 µM. GFP/RFP ratio fluorescence, overnight; percent of plate control window, DMSO zero. 0.061% of 360,000 active;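 active means GFP/RFP ratio change of at least 30% with cell ATP level not reduced by more than half and red fluorescence within 50% of control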
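Compound: 20 µM single dose, 1% DMSO / System: HT1080 RFP-PRO-GFP cells / Controls: DMSO and RFP-L50D-GFP cell wells / Read-out basis: GFP/RFP fluorescence ratio / Schedule: overnight compound exposure at 37 °C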
NRP1-CendR mod: modulators of CendR peptide binding to NRP-1, primary screen, biochemical, fluorescence polarization, uHTS. Neuropilin-1 (Homo sapiens), O14786. FAM-RPARPAR peptide binding to NRP-1. inhibition, % at 25 µM. 0.85% of 360,000 active. AID 602438, 2012;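 active means inhibition or corrected inhibition above about 18%, plus a signal ratio from 0.5 to 1.5, limit read from the data, passing the limit was not always enough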
DAGLB inh: DAGLB lipase inhibitors, primary screen, biochemical, fluorescence, HTS. HEK293T DAGLB membrane lysate, EnzChek fluorogenic substrate. inhibition, % at 5.17 µM. 0.059% of 340,000 active; in the data active means inhibition above about 34%
Target sequence (Q8NCG7 whole entry, looked up): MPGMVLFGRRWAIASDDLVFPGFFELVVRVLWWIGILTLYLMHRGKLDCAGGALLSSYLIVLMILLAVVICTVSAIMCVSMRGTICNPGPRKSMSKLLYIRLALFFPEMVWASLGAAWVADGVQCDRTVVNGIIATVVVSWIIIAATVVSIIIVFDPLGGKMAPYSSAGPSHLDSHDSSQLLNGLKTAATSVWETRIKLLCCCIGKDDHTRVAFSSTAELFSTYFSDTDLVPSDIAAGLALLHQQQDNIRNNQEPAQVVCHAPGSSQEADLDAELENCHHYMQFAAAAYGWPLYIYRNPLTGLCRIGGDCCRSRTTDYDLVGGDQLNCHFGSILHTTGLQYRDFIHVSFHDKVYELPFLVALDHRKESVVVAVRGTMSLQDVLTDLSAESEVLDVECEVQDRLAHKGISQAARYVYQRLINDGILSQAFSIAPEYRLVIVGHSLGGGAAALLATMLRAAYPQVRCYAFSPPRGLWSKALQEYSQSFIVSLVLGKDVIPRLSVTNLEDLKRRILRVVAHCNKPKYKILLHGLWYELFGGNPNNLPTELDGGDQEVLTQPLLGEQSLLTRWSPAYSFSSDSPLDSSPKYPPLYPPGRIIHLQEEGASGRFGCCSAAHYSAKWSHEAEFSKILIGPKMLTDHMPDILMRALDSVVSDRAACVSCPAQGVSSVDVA
beta cell repl: inducers of MIN6 beta-cell proliferation, primary screen, ATP luminescence, uHTS | MIN6 cells proliferation, ATPlite luminescence, 48 h; cells starved in 0.2% serum; 100% = growth in 10% serum | proliferation, % at 10 µM | 0.29% of 330,000 active;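 active means compounds whose signal lies at least 3.5 SD above the mean of all wells on their plate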
SENP1 inh conf: human SENP1 catalytic domain inhibitors, confirmation, biochemical, FRET endpoint, single concentration; shares compounds with SENP1 inh; recombinant SENP1, CyPet-SUMO1-YPet FRET cleavage; inhibition, % at 10 µM; 34% of 520 active; in the data active means inhibition mostly above about 35%, no sharp cut-off; inactive means mostly below about 32%
SENP1 kinetic: human SENP1 catalytic domain inhibitors, confirmation, biochemical, kinetic FRET, single concentration; inhibition, % at 10 µM; shares compounds with SENP1 inh; AID 651690, 2012; 26% of 520 active; recombinant SENP1, CyPet-SUMO1-YPet FRET kinetic cleavage; in the data active means inhibition mostly above about 32%, no sharp cut-off; inactive means mostly below about 29%
A number is an active result.

Screening CC(C)CSC1=NSC2=NC(=O)/C(=C\c3cccs3)C(=N)N12 returned SENP1 inh inactive, Myeloid diff 2 inactive, MT1-MMP act inh inactive, NRP1-CendR mod inactive, DAGLB inh inactive and beta cell repl inactive.
`CCCc1nc2c(C)cc(Br)cn2c1Cc1ccsc1` gave SENP1 inh inactive, Myeloid diff 2 inactive, MT1-MMP act inh inactive and NRP1-CendR mod inactive.
For Cc1ccc(-c2csc3nc(-c4ccncc4)[nH]c(=O)c23)cc1 the results were SENP1 inh 43.1, Myeloid diff 2 inactive, MT1-MMP act inh inactive, NRP1-CendR mod inactive, DAGLB inh inactive, beta cell repl inactive, SENP1 inh conf 40.4 and SENP1 kinetic inactive.
CCOC(=O)/C=C/c1cc(F)ccc1O was read as SENP1 inh 66.2, Myeloid diff 2 inactive, MT1-MMP act inh inactive, NRP1-CendR mod inactive, SENP1 inh conf 39.8 and SENP1 kinetic 38.2.
Screening COc1cccc(C(=O)NC(C)CCc2ccccc2)c1 (stereo unspecified) returned SENP1 inh inactive, Myeloid diff 2 inactive, MT1-MMP act inh inactive, NRP1-CendR mod inactive, DAGLB inh inactive and beta cell repl inactive.
Screening CCOc1cc([N+](=O)[O-])cc2c1C(=O)Nc1ccccc1O2 returned SENP1 inh 53.9, Myeloid diff 2 inactive, MT1-MMP act inh inactive, NRP1-CendR mod inactive, DAGLB inh inactive, beta cell repl inactive, SENP1 inh conf inactive and SENP1 kinetic inactive.
`S=C(NCCc1ccc(Cl)cc1)NC1CC1` gave SENP1 inh inactive, Myeloid diff 2 inactive, MT1-MMP act inh inactive, NRP1-CendR mod inactive, DAGLB inh inactive and beta cell repl inactive.
`COc1cc(Nc2nc3c(N)cc(C(F)(F)F)cc3nc2-c2ccccc2)cc(OC)c1OC` gave SENP1 inh 45.6, Myeloid diff 2 inactive, MT1-MMP act inh inactive, NRP1-CendR mod inactive, DAGLB inh inactive, SENP1 inh conf inactive and SENP1 kinetic inactive.
Cc1ccc(C(=O)NCCCn2ccnc2)cc1C was read as SENP1 inh inactive, Myeloid diff 2 inactive, MT1-MMP act inh inactive, NRP1-CendR mod inactive and beta cell repl inactive.
Screening N#Cc1c(C(F)(F)F)cc(-c2ccccc2)nc1SCCN1CCOCC1 returned SENP1 inh 32.9, Myeloid diff 2 inactive, MT1-MMP act inh inactive, NRP1-CendR mod inactive, DAGLB inh inactive, beta cell repl inactive, SENP1 inh conf inactive and SENP1 kinetic inactive.
COc1cc(/C=N/NC(=O)c2ccncc2)ccc1OC(=O)c1cccc(F)c1 was read as SENP1 inh inactive, Myeloid diff 2 inactive, MT1-MMP act inh inactive, NRP1-CendR mod inactive, DAGLB inh inactive and beta cell repl inactive.
Screening COc1cc(Cn2c3ccc(NC(=O)CC(C)C(F)(F)F)cc3c(=O)n2C)ccc1F (stereo unspecified) returned SENP1 inh 31.0, Myeloid diff 2 inactive, MT1-MMP act inh inactive, NRP1-CendR mod inactive, SENP1 inh conf inactive and SENP1 kinetic inactive.
`CCOC(=O)/C=C/c1cccc(C)c1O` gave SENP1 inh 32.3, Myeloid diff 2 inactive, MT1-MMP act inh inactive, NRP1-CendR mod inactive, SENP1 inh conf inactive and SENP1 kinetic 36.5.
Screening CC(C)(C)c1cc[n+](-c2[nH]c(=O)sc2/C=N/N=C(\[O-])c2cccnc2)cc1 returned SENP1 inh inactive, Myeloid diff 2 inactive, MT1-MMP act inh inactive, NRP1-CendR mod inactive, DAGLB inh inactive and beta cell repl inactive.
